Experimental data from ChEMBL document CHEMBL3297729, “Design, synthesis and biological activity of piperlongumine derivatives as selective anticancer agents” (Eur J Med Chem, 2014).
Activity calls are given as the source filed them. The rule behind the calls is not given here.

Key:
MDA-MB-231 = test: Cytotoxicity against human MDA-MB-231 cells after 72 hrs by MTT assay; assay type: functional, cell-based; conditions: MDA-MB-231, 72 h
In short: (§1)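 MTT assay. Cells seeded at 5 × 10^3/well and grown 24 h at 37 °C in humidified 5% CO2. Compounds added at a range of concentrations in triplicate wells, with 0.1% DMSO as control, for 72 h. MTT (5 mg/mL solution) added for a further 4 h. Formazan dissolved in DMSO and absorbance read at 570 nm. IC50 derived by the Logit method.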

A549 [1] = test: Cytotoxicity against human A549 cells after 72 hrs by MTT assay; assay type: functional, cell-based; conditions: A549, 72 h; in short: as §1
[2] = Cytotoxicity against human ZR75-30 cells after 72 hrs by MTT assay; assay type: functional, cell-based; conditions: ZR-75-30, 72 h; in short: as §1
HCT-116 = test: Cytotoxicity against human HCT116 cells after 72 hrs by MTT assay; assay type: functional, cell-based; conditions: HCT-116, 72 h; in short: as §1
MRC5 = test: Cytotoxicity against human MRC5 cells after 72 hrs by MTT assay; assay type: cell-based; conditions: MRC5, 72 h; in short: as §1
WI-38 = test: Cytotoxicity against human WI38 cells after 72 hrs by MTT assay; assay type: cell-based; conditions: WI-38, 72 h; in short: as §1
[3] = Cytotoxicity against human Hep3B cells after 72 hrs by MTT assay; assay type: functional, cell-based, Hep 3B2; in short: as §1
[4] = Selectivity ratio of IC50 for human MRC5 cells to IC50 for human ZR75-30 cells; assay type: ADME, cell-based; conditions: MRC5 cells versus ZR75-30 cells, read-out: Ratio IC50
[5] = Selectivity ratio of IC50 for human MRC5 cells to IC50 for human HCT116 cells; assay type: ADME, cell-based, HCT-116; conditions: MRC5 cells versus HCT116 cells, read-out: Ratio IC50
[6] = Selectivity ratio of IC50 for human MRC5 cells to IC50 for human MDA-MB-231 cells; assay type: ADME, cell-based; conditions: MRC5 cells versus MDA-MB-231 cells, read-out: Ratio IC50
A549 [7] = test: Antitumor activity against human A549 cells xenografted in BALB/C nude mouse assessed as inhibition of tumor growth at 2 mg/kg, ip administered for 14 days; assay type: functional; conditions: 336 h, route intraperitoneal
Mus musculus = test: Toxicity in human A549 cells xenografted BALB/C nude mouse assessed as reduction of body weight at 2 mg/kg, ip administered for 14 days; assay type: organism-based; parameters: dose 2 mg/kg, route intraperitoneal; conditions: in vivo, 336 h
In short: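 Male BALB/C nude mice (18–20 g) implanted sc in the right axilla with A549 cells. Dosing began at tumor volume about 100–300 mm3 (day 17): 2 mg/kg ip daily for 14 days, in normal saline with tween-80 as solubilizer. Six mice per treatment group, eight controls. Caliper tumor volume (1/2·a·b²) and body weight recorded every 4 days. Sacrifice on days 30–33 and tumors excised.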

A549 [8] = test: Increase of ROS level in human A549 cells at 10 uM after 1 hr by fluorescence microscopic analysis; assay type: functional, cell-based
In short: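 Cells treated with compound or DMSO for 1 h, then loaded with 10 μM DCFH-DA for 30 min at 37 °C. Washed twice with PBS and imaged at once by fluorescence microscopy. Mean fluorescence compared with control.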

Row | Compound | IC50 (MDA-MB-231) [µM] | IC50 (A549 [1]) [µM] | IC50 [2] [µM] | IC50 (HCT-116) [µM] | IC50 (MRC5) [µM] | IC50 (WI-38) [µM] | IC50 [3] [µM] | selectivity ratio [4] | selectivity ratio [5] | selectivity ratio [6] | inhibition in vivo at 2 mg/kg (A549 [7]) [%] | Activity (Mus musculus) | Activity (A549 [8])
1 | COc1cc(/C=C(\C)C(=O)N2CCC=C(N3CCOCC3)C2=O)cc(OC)c1OC | > 100 | > 100 | > 100 | > 100 | > 100 |  |  |  |  |  |  |  | 
2 | CC/C(=C\c1cc(OC)c(OC)c(OC)c1)C(=O)N1CCC=C(Cl)C1=O | 7.27 | 4.06 |  | 9.17 |  | 5.48 | 19 |  |  |  |  |  | 
3 | CC/C(=C\c1cc(OC)c(OC)c(OC)c1)C(=O)N1CCC=C(Br)C1=O | 2.12 | 2.18 |  | 3.02 |  | 7.94 | 8.12 |  |  |  |  |  | 
4 | COc1cc(/C=C/C(=O)N2CCC=C(N3CCOCC3)C2=O)cc(OC)c1OC | > 100 | > 100 | 52.6 | 47.2 | 56.1 |  |  |  |  |  |  |  | 
5 | COc1cc(/C=C/C(=O)N2CCC=C(Cl)C2=O)cc(OC)c1OC | 6.71 | 19.8 | 4.49 | 4.28 | 14.3 |  |  | 2 | 2 | 2 |  |  | 
6 | COc1cc(/C=C(\C)C(=O)N2CCC=CC2=O)cc(OC)c1OC | 11.7 | 23.9 | 3.32 | 10.3 | 19.4 |  |  |  |  |  |  |  | 
7 | CCC/C(=C\c1cc(OC)c(OC)c(OC)c1)C(=O)N1CCC=C(Br)C1=O | 2.36 | 2.63 |  | 2.14 |  | 5.02 | 5.54 |  |  |  |  |  | 
8 | CCC/C(=C\c1cc(OC)c(OC)c(OC)c1)C(=O)N1CCC=C(N2CCOCC2)C1=O | > 100 | > 100 | > 100 | > 100 | 52.5 |  |  |  |  |  |  |  | 
9 | CC/C(=C\c1cc(OC)c(OC)c(OC)c1)C(=O)N1CCC=CC1=O | 23.7 | 17.9 | 3.16 | 12.3 | 13.5 |  |  |  |  |  |  |  | 
10 | COc1cc(/C=C/C(=O)N2CCC=CC2=O)cc(OC)c1OC [PIPLARTINE] | 8.46 | 22.9 | 5.86 | 6.04 | 35 | 26.8 | 69.5 |  |  |  |  |  | 
11 | CCCC/C(=C\c1cc(OC)c(OC)c(OC)c1)C(=O)N1CCC=C(Cl)C1=O | 6.55 | 3.78 |  | 7.53 |  | 7.93 | 14.8 |  |  |  |  |  | 
12 | CC/C(=C\c1cc(OC)c(OC)c(OC)c1)C(=O)N1CCC=C(N2CCOCC2)C1=O | > 100 | > 100 | > 100 | > 100 | > 100 |  |  |  |  |  |  |  | 
13 | CCCC/C(=C\c1cc(OC)c(OC)c(OC)c1)C(=O)N1CCC=C(Br)C1=O | 2.44 | 2.56 |  | 2.59 |  | 9.21 | 14.8 |  |  |  |  |  | 
14 | COc1cc(/C=C(\C)C(=O)N2CCC=C(Cl)C2=O)cc(OC)c1OC | 6.07 | 3.94 |  | 9.85 |  | 19.6 | 16.7 |  |  |  | 48.6 | Non-toxic | Active
15 | COc1cc(/C=C/C(=O)N2CCC=C(Br)C2=O)cc(OC)c1OC | 2.73 | 4.79 |  | 7.12 |  | 20.7 | 8.09 |  |  |  |  |  | 
16 | CCC/C(=C\c1cc(OC)c(OC)c(OC)c1)C(=O)N1CCC=C(Cl)C1=O | 8.13 | 3.81 |  | 8.08 |  | 10.4 | 22.4 |  |  |  |  |  | 
17 | COc1cc(/C=C(\C)C(=O)N2CCC=C(Br)C2=O)cc(OC)c1OC | 2.47 | 2.67 |  | 6.2 |  | 7.16 | 3.1 |  |  |  |  |  | 
